# Screens as filed in PubChem.
# Shown are actives, neighbours in structure and some others; about 27% of the full set was active somewhere.
# CYP2C19 inh = blocks human cytochrome P450 2C19. hit rate 21% among 96,000. CYP2C19 Supersomes, luciferin-H EGE luminescence, 30 min. AID 778. P33261. inhibition, % at 5 µM;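 active = CYP2C19 inhibition above a set limit at 5 µM in the primary screen, cut at about 50% in these data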;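 also: plate controls were negative control wells for no effect and 2.5 mM tranylcypromine positive control for full effect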
# Target sequence (P33261 whole entry, looked up): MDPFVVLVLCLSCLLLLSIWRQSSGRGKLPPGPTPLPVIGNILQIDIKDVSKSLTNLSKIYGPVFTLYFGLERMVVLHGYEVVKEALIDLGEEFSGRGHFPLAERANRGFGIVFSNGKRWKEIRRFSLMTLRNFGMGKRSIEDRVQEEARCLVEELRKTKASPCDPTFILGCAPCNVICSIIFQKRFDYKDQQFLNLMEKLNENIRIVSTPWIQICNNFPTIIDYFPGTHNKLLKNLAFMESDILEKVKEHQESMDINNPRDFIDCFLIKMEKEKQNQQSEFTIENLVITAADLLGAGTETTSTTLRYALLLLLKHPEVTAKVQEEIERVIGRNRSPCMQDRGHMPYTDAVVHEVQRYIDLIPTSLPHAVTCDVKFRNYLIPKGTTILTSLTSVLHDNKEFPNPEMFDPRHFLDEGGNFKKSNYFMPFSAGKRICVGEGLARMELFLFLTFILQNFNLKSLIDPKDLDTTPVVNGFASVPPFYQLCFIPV
# Rev-RRE block = HIV Rev-RRE protein-RNA interaction inhibition; hit rate 0.79% among 97,000; AID 704; Rev peptide-RRE RNA binding, FRET; P05866; inhibition, % at 8 µM;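 active = inhibition above the screen-wide mean plus 3 SD, cut at about 35% in these data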;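 also: 0% = median DMSO wells and 100% = median Neomycin B control wells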
# Target sequence (P05866 whole entry, looked up): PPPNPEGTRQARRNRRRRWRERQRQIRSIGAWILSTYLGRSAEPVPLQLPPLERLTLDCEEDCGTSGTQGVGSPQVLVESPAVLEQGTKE
#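 Material: labelled RRE RNA duplex and labelled Rev peptide / Buffer or medium: HEPES pH 7.5 salt buffer with EDTA / Compound dosing: single point, 8 µM final nominal compound concentration / Benchmarks: DMSO low control, neomycin B high control / Timing: 5 min preincubation and 15 min binding, 25 °C / Technique: FRET fluorescence readout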
# CYP2C9 inh = blocks human cytochrome P450 2C9 | P11712 | CYP2C9 Supersomes, luciferin-H conversion, luminescence | inhibition, % at 5 µM | hit rate 20% among 96,000 | AID 777;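 active = blocking of liver enzyme CYP2C9 beyond about 50% at 5 µM, limit read from the data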
# CYP2C9 act = CYP2C9 (human) activation; activation factor at 5 µM; recombinant CYP2C9, luciferin-H conversion, luminescence; active compounds read high; factor 1 = untreated enzyme, 0 = blocked; hit rate 1.4% among 96,000; AID 1024; P11712;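 active = activation factor of 2 or more for CYP2C9 at a 5 µM dose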;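 also: 0 = sulfaphenazole-blocked wells and 1 = vehicle-only wells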
# CYP2C19 activ = cytochrome P450 2C19 (human) activation | recombinant CYP2C19, luciferin-H EGE luminescence; active compounds read high; 0 = fully inhibited enzyme, 1 = untreated enzyme | AID 1025 | P33261 | activation factor at 5 µM | 96,000 tested, under 10 active;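 active = activation factor of at least 2 at 5 µM in the primary screen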;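 also: 0 = wells with 2.5 mM tranylcypromine and 1 = vehicle-only wells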
# Cav32 inh = human Cav3.2 channel inhibition, primary screen; O95180; Cav3.2-expressing cells, Fluo-4 calcium fluorescence FDSS; active compounds read low; hit rate 4% among 100,000; B-score at 10 µM;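 active = single-dose well whose peak fluorescence ratio is a statistical outlier from its plate by either plate-standardised score or position-corrected B-score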
# An asterisk follows results filed as active; x = not tested or not shown; [ ] = remark or other dose.
SMILES,CYP2C19 inh,Rev-RRE block,CYP2C9 inh,CYP2C9 act,CYP2C19 activ,Cav32 inh
O=C(COC(=O)CCS(=O)(=O)c1ccc(Cl)cc1)Nc1ncc(Cl)cc1Cl,51*,4,16,0.8,0.5,-0.76
O=C(Nc1nnc(C2CC2)s1)c1ccc(S(=O)(=O)c2ccccc2)cc1,-7,4,46,0.5,1.1,0.31
CCOC(=O)N1CCC(NC(=O)c2cc(S(=O)(=O)N(CC)CC)ccc2F)CC1,15,-6,43,0.6,0.8,0.89
CCc1nnc(SCc2ccc([N+](=O)[O-])cc2)nc1CC,x,x,x,x,x,-0.048
CCOC(=O)C1=C(C)NC(C)=C(C(=O)OCC)C1C(=O)OCC(=O)N1c2ccccc2CC1C (configuration not stated),93*,4,100*,0,0.1,-2.6
CN(C(=O)CCN1C(=O)C(C)(C)Nc2ccccc21)c1ccccc1,76*,2,29,0.7,0.2,0.051
COc1ccc(Cl)cc1NC(=O)CN1C(=O)CSC1=O,-10,5,-25,1.3,1.1,1.5
O=S(=O)(c1cccs1)N1CCN(CC(O)COC2CCCc3ccccc32)CC1 (configuration not stated),34,8,62*,0.4,0.7,-0.4
O=C(Nc1ccncc1)c1cc(F)cc(F)c1,86*,10,41,0.6,0.1,0.16
Cc1ccc(NC(=O)/C(C#N)=C/c2ccc(C)s2)c(C)c1,11,37*,1,1,0.9,-0.84
Cc1ccc(-c2ccc(/C=C(\C#N)C(=O)Nc3cc(C)nn3-c3ccccc3)o2)cc1,10,103*[fluorescence artefact?],-4,1,0.9,-6.6*
CC1CCCCN1C(=O)CSc1nnc(-c2c[nH]c3ccccc23)o1 (configuration not stated),79*,x,-15,1.2,0.2,0.4
O=C(NCc1ccc2c(c1)OCO2)c1ccc(NS(=O)(=O)c2ccc3c(c2)OCCO3)cc1,x,4,x,x,x,-2.6
Oc1ccc(/C=N/Nc2nccnc2Cl)c(O)c1,43,7,52*,0.5,0.6,1.7
Cc1ccc(C(c2nnnn2CCC(C)C)N2CCN(C)CC2)cc1 (configuration not stated),13,3,12,0.9,0.9,-0.036
CNc1nc(NCCOC23CC4CC(CC(C4)C2)C3)nc(OCC(F)(F)F)n1,46,11,21,0.8,0.5,-5.4*
CCCCOC(=O)C(C#N)c1nc2ccccc2nc1N1CCN(Cc2ccc3c(c2)OCO3)CC1 (configuration not stated),65*,11,92*,0.1,0.3,0.13
O=[N+]([O-])c1ccc(Cl)c(/C=N/N2CCN(C3c4ccccc4-c4ccccc43)CC2)c1,-1,1,-6,1.1,1,x
Cc1cccc(CCNC(=O)CCc2nc(-c3ccccc3F)no2)c1,92*,8,82*,0.2,0.1,x
CCN(CC)S(=O)(=O)c1cccc(C(=O)NC(C(=O)Nc2nnc(C3CC3)s2)C(C)C)c1 (configuration not stated),47,x,48,0.5,0.5,-4.1
O=C(Nc1ccc(Cl)cc1)N(CCCN1CCOCC1)Cc1cccs1,84*,5,48,0.5,0.2,0.036
Nc1nc(SCc2c(F)cccc2Cl)[nH]c(=O)c1-c1ccccc1,-1,3,-1,1,1,0.34
CCn1nc(NC(=O)c2ccccn2)c2cc3cccc(C)c3nc21,2,11,7,0.9,1,-0.86
Cc1ccc(S(=O)(=O)NC(=O)NCc2ccc3c(c2)OCO3)cc1,-17,8,-2,1,1.2,-1.4
C/C(N)=C(/C#N)C(=O)COc1ncnc2ccc(Br)cc12,21,4,11,0.9,0.8,0.5
SMILES,CYP2C19 inh,Rev-RRE block,CYP2C9 inh,CYP2C9 act,CYP2C19 activ,Cav32 inh
CSCCC1NC2(C(=O)Nc3c(Cl)cccc32)[C@@H]2C(=O)N(C3CCCC3)C(=O)[C@H]12 (some centres not stated),20,6,12,0.9,0.8,1
CCNc1nc(NC(C)C)nc(OCC)n1,2,-4,12,0.9,1,0.1
CC(=O)Oc1ccc(C(=O)Nc2cc(C)ccc2NC(=O)COc2ccccc2)cc1,11,6,58*,0.4,0.9,x
COc1ccc(OC)c(-c2nc(C(N)=O)c3[nH]c(=O)n(-c4ccc(F)cc4)c3n2)c1,18,-2,54*,0.5,0.8,x
CCCCC(=O)Nc1ccc(C(=O)Nc2nnc(COC)s2)cc1,10,11,29,0.7,0.9,0.29
CCCNc1nc(Nc2ccc(C)cc2)nc(N2CCCC2)n1,-4,15,22,0.8,1,-3
Cc1nnc(NC(=O)c2ccc(-c3cccc(C(F)(F)F)c3)o2)s1,-10,11,0,1,1.1,-0.72
O=C(NCCO)c1ccc2[nH]c3ccccc3c2c1,91*,6,16,0.8,0.1,-0.24
O=C(Nc1nnc(COc2ccccc2)s1)c1ccco1,11,7,21,0.8,0.9,0.58
Cc1onc(-c2ccccc2)c1C(=O)NCCc1ccc(S(N)(=O)=O)cc1,6,0,-2,1,0.9,-0.19
CC1C2=C(CCCC2=O)N(c2cccc3ccccc23)C2=C1C(=O)CCC2,x,9,x,x,x,x
CC(C)N(Cc1ccccc1)S(=O)(=O)N(C)C,77*,1,23,0.8,0.2,0.36
Cc1ccc(-c2cc(C(=O)NCC3CCCO3)no2)cc1 (configuration not stated),44,-1,-12,1.1,0.6,0.4
CC(=O)NC(Cc1ccc(C(C)C)cc1)C(=O)NC1CCN(c2nc(C)cc(C)n2)CC1 (configuration not stated),60*,3,-35,1.4,0.4,-1.5
OC(CN1C2=NCCN2c2ccccc21)c1ccc2c(c1)OCO2 (configuration not stated),12,-4,15,0.8,0.9,0.87
O=c1c2ccccc2nc2n1C(CSc1ccc(Br)cc1)CN2 (configuration not stated),-14,7,-13,1.1,1.1,x
COC(=O)c1cc2nc(-c3ccccc3)cc(C)n2n1,-4,5,-1,1,1,0.58
CCO[C@@H]1OC(C(=O)Nc2ccccc2)=C[C@H](c2ccc3c(c2)OCO3)[C@H]1CCCO,x,x,x,x,x,-0.011
CCCc1cc(C(=O)NCc2ccc(OC)cc2)no1,65*,-1,19,0.8,0.3,0.71
COc1ccc(C2(CN(C(C)=O)C(C)=O)CCCC2)cc1OC,52*,4,31,0.7,0.5,0.5
CCn1c(COc2ccc(C)cc2)nnc1SCc1nc2ccccc2[nH]1,29,-1,45,0.6,0.7,-0.73
Nc1cc(N)nc(SCCOc2ccccc2)n1,7,3,-44,1.4,0.9,0.36
